The source of these data is ChEMBL document CHEMBL1143326, “Single-step high-yield radiosynthesis and evaluation of a sensitive 18F-labeled ligand for imaging brain peripheral benzodiazepine receptors with PET” (J Med Chem, 2009).

For data set [1], the target named is Translocator protein (Homo sapiens, UniProt P30536). The experiment in a line: Displacement of [3H]PK11195 from human PBR receptor. Put shortly:
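Competition binding against [3H]PK 11195 in human brain tissue (mitochondrial fraction of brain homogenate). The tissue came from the NIMH Clinical Brain Disorders Branch. Affinity is expressed as Ki.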
In general terms: Displacement assays read how much labelled ligand stays bound in the presence of the test substance.

Data set [2] can be described thus: Displacement of [3H]PK11195 from monkey PBR receptor. Further details: species or system Macaca mulatta.
Data set [3] has as its target Translocator protein (Rattus norvegicus, UniProt P16257). As to the kind of experiment: Displacement of [3H]PK11195 from rat PBR receptor.
The nature of data set [4]: Distribution coefficient, log D at pH 7.4. To be noted: octanol/water. In kind it is physicochemical. Put shortly:
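Radioligand partitioned between n-octanol and sodium phosphate buffer (0.15 M, pH 7.4); LogD taken as log of the distribution coefficient; n = 6.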

Data set [5] in a line: Stability in rat brain at 3.78 ug/kg, iv after 95 mins. It counts as ADME, organism-based. To be noted: 0.00378 mg/kg, read-out: Stability.
The test system of data set [6] is Plasma. The experiment in a line: Stability in rat plasma assessed as drug recovery into acetonitrile analytes at 3.78 ug/kg, iv. Particulars: 0.00378 mg/kg.
Data set [7] in a line: Stability in sodium phosphate buffer at pH 7.4 after 2 hrs by HPLC. It counts as physicochemical. To be noted: pH 7.4, 2 h. Put shortly:
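Radioligand held in sodium phosphate buffer (0.15 M, pH 7.4) for 2 h at room temperature; analysed by HPLC.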

A short description of data set [8]: Drug level in rat brain assessed as drug recovery into acetonitrile analytes at >1.39 Ci/umol, iv after 60 mins. It counts as ADME, organism-based. To be noted: read-out: Drug uptake.
Data set [9] in a line: Stability in rat brain assessed as unchanged drug level at 2 uCi upto 60 mins. It counts as ADME, tissue-based. Particulars: read-out: Stability.
Data set [10] is described as follows: Stability in rhesus monkey plasma assessed as unchanged drug level after 45 mins by HPLC. In kind it is ADME, cell-free, Macaca mulatta. To be noted: read-out: Stability. The gist of the method:
(§1)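 Radioligand incubated for at least 45 min at room temperature in monkey whole blood or plasma. Sample mixed with acetonitrile and centrifuged; supernatant analysed by reverse-phase radio-HPLC.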

The nature of data set [11]: Drug level in rat brain assessed as unchanged drug level at >1.39 Ci/umol, iv after 60 mins. In kind it is ADME, organism-based. To be noted: read-out: Drug uptake.
Data set [12] in a line: Drug level in rat plasma assessed as drug recovery into acetonitrile analytes at >1.39 Ci/umol, iv after 60 mins. It counts as ADME, organism-based. Particulars: read-out: Drug uptake.
The subject of data set [13] is Plasma. As to the kind of experiment: Drug distribution in monkey plasma. It counts as ADME, cell-free, Macaca mulatta. Particulars: rhesus monkey. Put shortly:
(§2)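 Radioligand incubated in vitro with monkey whole blood, then centrifuged; radioactivity counted in the plasma and cell fractions; n = 4.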

Data set [14] is described as follows: Drug level in rat urine assessed as unchanged drug level at >1.39 Ci/umol, iv after 60 mins. To be noted: in vivo, 1 h. In kind it is ADME, organism-based.
Data set [15] concerns Plasma. The experiment in a line: Fraction unbound in human plasma. In kind it is ADME, cell-free. Put shortly: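 Radioligand added to pooled human plasma and ultrafiltered at 5000g through Centrifree units; all filter-unit components counted for radioactivity to give the free fraction; n = 3.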
The nature of data set [16]: Stability in rat plasma at 3.78 ug/kg, iv after 7.3 mins. It counts as ADME, organism-based. Particulars: 0.00378 mg/kg, read-out: Stability.
In data set [17] the test system is Brain. As to the kind of experiment: Stability in rat brain assessed as drug recovery into acetonitrile analytes at 3.78 ug/kg, iv. It counts as ADME, organism-based. To be noted: in vivo, 0.00378 mg/kg.
Data set [18] can be described thus: Stability in rat plasma assessed as drug recovery at 1.36 Ci/umol, iv after 30 mins. Particulars: read-out: Stability. It counts as ADME, organism-based. Put shortly:
(§3)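 Isoflurane-anaesthetised rat at 37 °C given no-carrier-added radioligand i.v. (mass dose 0.85 μg/kg); sacrifice at 30 min. Plasma and brain homogenate (saline plus acetonitrile) extracted into acetonitrile; supernatants analysed by reverse-phase radio-HPLC (C18, MeOH/H2O/Et3N 75:25:0.1); recovery of radioactivity and parent fraction measured.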

The nature of data set [19]: Stability in rhesus monkey whole blood assessed as unchanged drug level after 45 mins by HPLC. In kind it is ADME, tissue-based, Macaca mulatta. To be noted: read-out: Stability. The gist of the method: as §1
Data set [20] relates to Plasma. The experiment in a line: Drug level in rat plasma assessed as unchanged drug level at >1.39 Ci/umol, iv after 60 mins. It counts as ADME, organism-based. Particulars: in vivo, 1 h.
A short description of data set [21]: Stability in rat plasma at 3.78 ug/kg, iv after 10.9 mins. To be noted: 0.00378 mg/kg, read-out: Stability. In kind it is ADME, organism-based.
A short description of data set [22]: Drug level in rat urine assessed as drug recovery into acetonitrile analytes at >1.39 Ci/umol, iv after 60 mins. It counts as ADME, organism-based. To be noted: read-out: Drug uptake.
Data set [23] is described as follows: Stability in rat plasma at 3.78 ug/kg, iv after 94.3 mins. To be noted: 0.00378 mg/kg, read-out: Stability. In kind it is ADME, organism-based.
The subject of data set [24] is Brain. As to the kind of experiment: Drug level in rhesus monkey brain assessed as standard uptake value in choroid plexus of fourth ventricle at 2.76 to 5.8 mCi, iv. In kind it is ADME, organism-based, Macaca mulatta. Particulars: in vivo. Put shortly:
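Male rhesus monkeys (11–15 kg) anaesthetised with ketamine, then 1.6% isoflurane. Bolus i.v. radioligand (2.76–5.80 mCi; 0.068–0.276 μg/kg) given; PET for up to 300 min, co-registered with T1 MRI. Regional radioactivity expressed as %SUV; n = 4.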

Data set [25] concerns Blood. As to the kind of experiment: Drug level in monkey blood assessed as drug distribution in cellular compartment. It counts as ADME, tissue-based, Macaca mulatta. To be noted: rhesus monkey. The gist of the method: as §2
Data set [26] can be described thus: Stability in rat brain assessed as drug recovery at 1.36 Ci/umol, iv after 30 mins. In kind it is ADME, organism-based. To be noted: read-out: Stability. The gist of the method: as §3
A short description of data set [27]: Stability in rat whole blood assessed as conversion into polar radiometabolites at 10 uCi after 30 mins. It counts as ADME, tissue-based. Particulars: 0.5 h. Put shortly: (§4)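 Radioligand incubated for 30 min with rat brain homogenate or rat whole blood; conversion to polar species eluting at the solvent front measured by reverse-phase radio-HPLC.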
For data set [28], the system named is Brain. The experiment in a line: Drug level in rat brain assessed as standard uptake value at 74.6 uCi, iv after 30 mins. In kind it is ADME, organism-based. To be noted: in vivo, 0.5 h.
Data set [29] concerns Plasma. The experiment in a line: Drug level in rat plasma assessed as standard uptake value at 74.6 uCi, iv after 30 mins. It counts as ADME, organism-based. To be noted: in vivo, 0.5 h.
Data set [30] has as its system Blood. The experiment in a line: Drug level in rat blood assessed as standard uptake value at 74.6 uCi, iv after 30 mins. It counts as ADME, organism-based. To be noted: in vivo, 0.5 h.
Data set [31] relates to Plasma. As to the kind of experiment: Drug level in rat plasma assessed generation of polar radiometabolites as at 74.6 uCi, iv after 30 mins. In kind it is ADME, organism-based. To be noted: in vivo, 0.5 h.
Data set [32] has as its system Brain. As to the kind of experiment: Stability in rat brain assessed as conversion into polar radiometabolites at 10 uCi after 30 mins. In kind it is ADME, tissue-based. Particulars: 0.5 h. The gist of the method: as §4
For data set [33], the system named is Brain. The experiment in a line: Drug level in rat brain assessed generation of polar radiometabolites as at 74.6 uCi, iv after 30 mins. It counts as ADME, organism-based. To be noted: in vivo, 0.5 h.

Chain of Translocator protein (Rattus norvegicus, UniProt P16257) (P16257 whole entry, looked up): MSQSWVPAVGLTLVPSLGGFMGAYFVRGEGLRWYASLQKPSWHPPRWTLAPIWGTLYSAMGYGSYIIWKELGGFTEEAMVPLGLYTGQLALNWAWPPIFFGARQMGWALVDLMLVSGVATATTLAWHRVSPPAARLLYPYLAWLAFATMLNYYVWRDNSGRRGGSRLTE
Chain of Translocator protein (Homo sapiens, UniProt P30536) (P30536 whole entry): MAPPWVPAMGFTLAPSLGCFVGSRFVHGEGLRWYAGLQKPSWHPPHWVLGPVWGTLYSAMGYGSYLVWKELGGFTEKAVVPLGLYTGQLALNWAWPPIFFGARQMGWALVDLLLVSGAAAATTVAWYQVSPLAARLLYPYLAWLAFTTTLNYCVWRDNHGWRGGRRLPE

By Ki is commonly meant the equilibrium dissociation constant of an inhibitor or competing ligand from its target. The term logD denotes the decadic logarithm of the distribution of all forms, ionised or not, between an organic phase and buffer at a given pH. In the case of `COc1ccc(OC)c(CN(C(=O)CF)c2ccccc2Oc2ccccc2)c1`, the Ki on Translocator protein [1] turned out to be 0.997 nM; in [2], 0.318 nM; on Translocator protein [3], 0.18 nM. This compound also returned a logD in data set [4] of 4.05.
Take `COc1ccc(OC)c(CN(C(=O)C[18F])c2ccccc2Oc2ccccc2)c1`: in [5], the remaining at 95 min worked out at 39.2%. Also, the Stability in the data set with Plasma [6] was 93%; in data set [7] it was “Stable”; in the data set on Brain [17], 81.8%. Moreover, the recovery at 1 h in [8] was determined as 91%; in data set [12], 93.2%; in data set [22], 80.3%. Moreover, the remaining at 1 h in [9] is > 99.2%; in [11], 32.6%. The remaining at 0.75 h turned out to be 97.2% in data set [10] and 95.5% in data set [19]. The Drug uptake in the data set on Plasma [13] is 6.6%; in [14], 0.2%; with Plasma [20], 14.2%; with Blood [25] it was 93.4%. Also, in the data set with Plasma [15], the Fu was determined as 0.7%. In addition, in data set [16], the remaining at 0.121667 h was determined as 44.6%. The figures for the remaining at 0.5 h in [18] and in data set [26] were 92.7% and 85.1%, respectively. Also, the remaining at 0.181667 h in data set [21] was 37.6%. For the same compound, the remaining at 1.57167 h in [23] turned out to be 5.7%. Moreover, the Activity with Brain [24] is reported as 350%.
As to `O=C(C[18F])Nc1ccccc1Oc1ccccc1`, the Stability (in data set [27]; with Brain [32]) was > 99.9% throughout. Further, the Drug uptake with Brain [28] is on record as 120%; in the data set on Plasma [29] it was 226%; in the data set with Blood [30], 196%. Moreover, the Activity in the data set on Plasma [31] and in the data set on Brain [33] was > 99% each time.
For `COc1ccc(OC)c(CN(C(C)=O)c2cc(F)ccc2Oc2ccccc2)c1`, the figures for the Ki at Translocator protein [1] and on Translocator protein [3] were 0.242 nM and 0.0726 nM, respectively.
